Screening data: PubChem, Sanford-Burnham Center for Chemical Genomics
Only a sample is shown.
Apaf1 activ – human Apaf-1 activation; Apaf-1 apoptosome caspase-3 activation, DEVD-Rh110 fluorescence; active compounds read low; O14727; hit rate 0.31% among 330,000; activity change, negative = activation, % at 20 µM; AID 489031;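 active = activity change at or below -40% at 20 µM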
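Schedule: 30 min preincubation, 50 min reaction, room temperature / System: biochemical Apaf-1 apoptosome reconstitution / Medium: 20 mM HEPES pH 7.5 with CHAPS, BSA / Evaluation: Caspase-3 cleavage activity downstream of Apaf-1 activation / Detection: Caspase-3-released Rh110 fluorescence, 540 nm emission, 480 nm excitation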
Rh110 interf act – interferes with Rh110 fluorescence, flagging false Apaf-1 activators; fluorescence interference (activity change), % at 20 µM, hits read low; Rh110 fluorescence interference, quenched caspase reaction, Ex480/Em540; shares compounds with Apaf1 activ; 980 tested, under 10 active;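 active = mean activity change at or below -40% when tested at 20 µM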
Apaf-1 act conf2 – confirmation of human Apaf-1 activators | shares compounds with Apaf1 activ | reconstituted apoptosome caspase-3 activity, DEVD-Rh110 fluorescence; active compounds read low | activity change, negative = activation, % at 20 µM | hit rate 5% among 980 | AID 504617;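 active = mean activity change at or below -40%, meaning activation of 40% or more, at 20 µM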
Fluor interf act – Apaf-1 activator counter-screen fluorescence artifact; AID 588592; EC50, µM; fluorescence interference counterscreen, Apaf-1 activator assay; shares compounds with Apaf1 activ; 55 tested, under 10 active; call rule not given here
* marks the source's active call; other numbers are inactive results; x = no result given.

SMILES | Apaf1 activ | Rh110 interf act | Apaf-1 act conf2 | others
CC(=O)c1ccc(NC2=C(N3CCOCC3)C(=O)c3ccccc3C2=O)cc1 | 80 | x | x
C/C(=C\C(=S)Nc1ccccc1)Nc1ccc2ccccc2c1 | 41 | x | x
Cc1cc(C)n2nc(SC(C)C(=O)N(C)c3ccccc3)nc2n1 (stereo unspecified) | -54* | 1 | 10
O=[N+]([O-])c1cc(F)c2cccnc2c1O | 64 | x | x
CCOC(=O)C1CCN(S(=O)(=O)c2ccc3c4c2CC(=O)N4CC(C)S3)CC1 (stereo unspecified) | 44 | x | x
O=C(Nc1ccc2nc(-c3ccco3)c(-c3ccco3)nc2c1)NC1CC1 | 47 | x | x
Oc1ccc(NCc2cccc(OCc3ccccc3)c2)cc1 | 91 | x | x
Cc1ccc(O)c([C@H](CCN(C(C)C)C(C)C)c2ccccc2)c1 | 1 | x | x
c1csc(Cc2nn3c(-c4n[nH]c5c4CCC5)nnc3s2)c1 | 41 | x | x
CN(C)CCC(c1ccc(Br)cc1)c1ccccn1 (stereo unspecified) | 1 | x | x
O=C1Cc2ccccc2C(=O)N1Cc1ccccc1 | 52 | x | x
COc1ccc(N/C=C2\CCc3ccccc3C2=O)cc1 | 79 | x | x
CCN(CC(=O)Nc1ccc(OC)cc1)C(=O)C1CCN(C(=O)c2ccc(Cl)cc2)CC1 | 58 | x | x
CCOC(=O)c1ccc(N=c2sc(C(=O)OC)cc(=O)n2CCCN2CCOCC2)cc1 | 2 | x | x
CC(C)Oc1ccc(N2CC(C(=O)Nc3ccc(N4CCOCC4)cc3)CC2=O)cc1 (stereo unspecified) | -107* | 8 | 5
COc1cc([N+](=O)[O-])c2ncsc2c1 | -59* | -1 | 8
NC1=NC[C@@H](Cc2ccc(O)cc2)N1CCCCC1CCCCC1 | 51 | x | x
CN(C)S(=O)(=O)N1CCCN(S(=O)(=O)N(C)C)CC1 | -313* | 0 | 14
CN(C)CCCNC(=O)C[C@H]1C[C@H](C(=O)N2CCCCC2)[C@@]2(CCc3ccccc3)c3[nH]c4cc(-c5ccco5)ccc4c3CCN2C1=O | 72 | x | x
COc1cc2cc(NC(C)=O)cc(NCc3ccccc3)c2cc1OC | 88 | x | x
CCOC(=O)CNc1ccc2c(c1)OCO2 | 40 | x | x
O=C(NCCc1ccccc1)c1ccccc1SCC(=O)N1CCCC1 | 60 | x | x
CCCCCCCCNC(C)C(O)c1ccc(SC(C)C)cc1 (stereo unspecified) | 58 | x | x
Cc1ccc(C2(C)NC(=O)N(CC(=O)Nc3ccc4[nH]c(=O)[nH]c4c3)C2=O)cc1 (stereo unspecified) | -58* | 12 | -5
COc1cc(C#Cc2c(-c3cncn3C)n(C)c3ccc(-c4cnc(OC)nc4)cc23)cc(OC)c1 | 42 | x | x
SMILES | Apaf1 activ | Rh110 interf act | Apaf-1 act conf2 | others
CN(C)C=Nc1ccc2nc3c(cc2c1)[nH]c1ccccc13 | 46 | x | x
Cc1[nH]c(=O)[nH]c(=O)c1CSCC(=O)OCC(=O)c1ccc(Br)cc1 | -139* | -3 | 15
CCc1cc2c(SCC(=O)N3CC(=O)Nc4ccccc43)ncnc2s1 | 55 | x | x
CCOC(=O)CCC(=O)NNC(=O)COc1ccc(C(C)C)cc1Br | -108* | -9 | 9
CN(C(=O)COC(=O)c1cc(S(=O)(=O)N2CCOCC2)c(Cl)cc1Cl)C1CCS(=O)(=O)C1 (stereo unspecified) | -156* | -3 | 7
Oc1c(Br)cc(Br)cc1C=Nc1ccc2[nH]ncc2c1 | 84 | x | x
CC(C)[N+]1(C)[C@@H]2CC[C@H]1CC(OC(=O)C(CO)c1ccccc1)C2 (stereo partly specified) | -5 | x | x
C=CC(=O)Nc1ccc(CN2C(=O)N(c3c(Cl)c(OC)cc(OC)c3Cl)Cc3cnc(NCCCCN(CC)CC)nc32)cc1 | 63 | x | x
COc1ccc(Cn2c(N)c(C#N)c3nc4ccccc4nc32)cc1 | 50 | x | x
CCC[C@@H](CN1CCC[C@H]1CN1C(N)=NC[C@@H]1Cc1ccccc1)N1C[C@@H]([C@H](C)CC)N(CCc2ccc(Cl)c(Cl)c2)C1=N | 67 | x | x
Cc1cccn2c(=O)c3cc(C(=O)NC4CCCCC4)c(=N)n(Cc4ccccc4)c3nc12 | 57 | x | x
C#CCOCCOCCOCCNc1nc(N2CCN(C(=O)CCCCCCCCCCNC(=O)[C@H](CO)n3cc(CCCSC)nn3)CC2)nc(N2CCN(C(=O)CCCCCCCCCCNC(=O)[C@H](CCCCN)n3cc(C[C@@H](C)CC)nn3)CC2)n1 | 68 | x | x
CN(C)CCCNC(=O)C[C@H]1C[C@H](C(=O)N2CCOCC2)[C@@]2(CCC3CCCC3)c3[nH]c4cc(-c5ccco5)ccc4c3CCN2C1=O | 67 | x | x
CN(C)Cc1c(C(=O)N/N=C/c2cccc(OCc3c(F)cccc3Cl)c2)nnn1-c1nonc1N | -96* | -4 | 11
COc1cccc2c1C(=O)C=C(C)C2=O | 56 | x | x
O=C1C(C2=C(O)c3ccccc3C2=O)=Nc2ccccc21 | 66 | x | x
COc1cc(OC)cc(-c2sc3ccc(OC)cc3c2C#CC2(N)CCCCC2)c1 | 67 | x | x
N#Cc1c(N)n(CCOC(=O)c2cccc(Br)c2)c2nc3ccccc3nc12 | 46 | x | x
Cc1[nH][nH]c(=O)c1C(c1ccc(-c2cccc(Cl)c2)o1)c1c(C)[nH][nH]c1=O | 87 | x | x
Cn1c(C(=O)NCCN2CCCCCC2)cc2c(=O)n(C)c3ccccc3c21 | 43 | x | x
c1ccc(C2(CN3CCNC[C@H]3Cc3cccc4ccccc34)CC2)cc1 | 53 | x | x
CC1(C)C(C(=O)OCC(Cl)(Cl)Cl)N2C(=O)C(NC(=O)Cc3ccccc3)C2S1=O (stereo unspecified) | -85* | 0 | 12
Oc1cc(NCCN2CCOCC2)cc2cccnc12 | 92 | x | x
CCn1c(=NC(=O)c2ccco2)sc2cccc(F)c21 | -432* | 12 | 14
C/C(=C\C(=O)c1ccc(Br)cc1)NCc1ccccc1 | -235* | 9 | 21
SMILES | Apaf1 activ | Rh110 interf act | Apaf-1 act conf2 | others
O=C(N/N=C/c1c(F)cccc1Cl)C1CC1 | -142* | -4 | 8
CC(=O)Nc1ccc2c(c1)N(C(=O)CN(C)C)c1ccccc1CC2 | 43 | x | x
CCC(C)c1ccccc1NC(=O)COC(=O)c1ccc2[nH]c3c(c2c1)CCCC3 (stereo unspecified) | -170* | 20 | 22
CCN(CC)C(=O)[C@H]1C[C@H](CC(=O)NCc2cccc(C(F)(F)F)c2)C(=O)N2CCc3c([nH]c4ccc(Cl)cc34)[C@]12C | 46 | x | x
COCCNC(=O)CN(c1cccc(OC)c1)S(=O)(=O)c1ccc(C)cc1 | 57 | x | x
CC(C)COc1ccc(C(=O)Nc2scc(-c3ccc(Cl)cc3Cl)c2C(N)=O)cc1 | 45 | x | x
CC(=O)[C@@H]1[C@@H]2C(=O)N(c3ccc(F)c(Cl)c3)C(=O)[C@@H]2C2c3ccccc3C=CN21 (stereo partly specified) | 72 | x | x
CCN1/C(=C/c2ccc3cc(C)ccc3[n+]2CC)Sc2ccc3sccc3c21 | 62 | x | x
CCc1ccccc1NC(=O)CCS(=O)(=O)c1ccc(OC)cc1 | -117* | 0 | -3
O=C(CCS(=O)(=O)c1ccc(Br)cc1)NCc1ccc(F)cc1 | -99* | x | x
Oc1ccc(NCc2ccccc2OCc2ccccc2)cc1 | 90 | x | x
